≈ marks a conversion by molar mass, not a printed value.
Key:
Anas sp. [1] = test: Concentration required to reduce the viral DNA in infected cells to 50% of untreated infected controls of Hepatitis B virus in primary duck hepatocyte (DHBV) cultures; type: functional
Procedure, shortened: (§1)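 Primary hepatocytes from 9–14 day old ducklings persistently infected with DHBV, in L-15 with 5% FBS plus antibiotics. Compound was serially diluted and added in triplicate from day 2, with medium changed every second day to day 12; cells were harvested day 14. Viral DNA was measured by 32P-probe dot-blot and phosphorimaging, and EC50 was taken as 50% reduction versus untreated infected cells.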

[2] = Concentration required to reduce the proliferation of PHA stimulated human peripheral blood T lymphocytes to 50% of untreated PHA stimulated control; type: functional
Procedure, shortened: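 Nylon-wool-enriched T cells from normal donor buffy coats, 2 × 10^5 per well in serum-free AIM V, were stimulated with PHA at 1 µg/mL final. Compounds from DMSO stock were tested in triplicate from 50 µg/mL in serial dilutions. After 3–4 days at 37 °C, cells were pulsed with [3H]thymidine 1 µCi/well for 18 h and counted by scintillation. Counts were compared with DMSO-matched PHA controls.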

HFF [3] = test: Cytotoxic concentration required to reduce the uptake of neutral red stain by uninfected cell monolayers to 50% of untreated uninfected human foreskin fibroblasts (HFF); type: functional
Procedure, shortened: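 Neutral red uptake was measured in uninfected human foreskin fibroblast monolayers after 7 days of exposure. CC50 is 50% of untreated uninfected cells; ">" means 50% was not reached at the highest concentration tested.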

Daudi = test: Concentration required to reduce the proliferation of Daudi cells to 50% of untreated controls; type: functional, cell-based; conditions: Homo sapiens
Procedure, shortened: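 Daudi cells were grown in suspension, so no trypsin detachment was used. CC50 is the concentration reducing proliferation to 50% of untreated controls.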

Vero = test: Cytotoxic concentration required to reduce the viability of Vero cells as determined by MTT assay; type: functional; conditions: Chlorocebus sabaeus
Procedure, shortened: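 Vero cells were seeded at 2.5 × 10^4 per well and attached for 6–8 h. They were then exposed for 3 days at 37 °C to 200–1.5 µg/mL, with a DMSO control. MTT was added for 4 h, solubilized overnight, and absorbance read at 560–650 nm. CC50 is 50% viability of untreated control.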

HFF [4] = test: Concentration required to reduce the proliferation of HFF (human foreskin fibroblasts) cells to 50% of untreated controls; type: functional, cell-based
Anas sp. [5] = test: In vitro antiviral activity against Hepatitis B virus in primary duck hepatocyte (DHBV) cultures and expressed as percent inhibition of viral DNA at 10 ug/mL; type: functional
Procedure, shortened: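 DHBV-infected primary duck hepatocytes in L-15 with 5% FBS were treated at 10 µg/mL final in triplicate from day 2 to day 12, with medium changed every second day, and harvested day 14. DNA was extracted and dot-blot hybridized with a 32P DHBV probe, then quantified by phosphorimaging. % inhibition = (untreated − treated)×100/untreated, averaged over triplicates.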

Anas sp. [6] = test: Concentration required to reduce the viral DNA in infected cells to 50% of untreated infected controls of Hepatitis B virus in primary duck hepatocyte (DHBV) cultures.; type: functional, organism-based; procedure, shortened: as §1

Row | IC50 (Daudi) [mg/L] | SMILES | EC50 (Anas sp. [1]) [mg/L] | IC50 [2] [mg/L] | CC50 (HFF [3]) [mg/L] | CC50 (Vero) [mg/L] | IC50 (HFF [4]) [mg/L] | inhibition at 10 µg/mL (Anas sp. [5]) [%] | EC50 (Anas sp. [6]) [mg/L]
1 | – | CC(N=[N+]=[N-])c1cn(COCCO)c(=O)[nH]c1=O (stereo not given) | > 10 | – | – | – | – | – | –
2 | – | CC(N=[N+]=[N-])c1cn(CCC(CO)CO)c(=O)[nH]c1=O (stereo not given) | 0.1 (≈ 0.353 µM) | – | – | – | – | – | –
3 | > 50 | C=C(N=[N+]=[N-])c1cn(COCCO)c(=O)[nH]c1=O | 0.01 (≈ 0.0395 µM) | > 50 | > 100 | > 100 | > 100 | 84 | –
4 | > 50 | C=C(N=[N+]=[N-])c1cn(CCC(CO)CO)c(=O)[nH]c1=O | 0.01 (≈ 0.0356 µM) | > 50 | > 100 | > 200 | > 100 | 93 | –
5 | > 50 | C=C(N=[N+]=[N-])c1cn(COC(CO)CO)c(=O)[nH]c1=O | 0.01 (≈ 0.0353 µM) | > 50 | > 100 | > 200 | 100 (≈ 353 µM) | 86 | –
6 | – | CC(N=[N+]=[N-])c1cn(COC(CO)CO)c(=O)[nH]c1=O (stereo not given) | 1 (≈ 3.51 µM) | – | – | – | – | – | –
7 | – | Nc1nc2c(ncn2COC(CO)CO)c(=O)[nH]1 [GANCICLOVIR] | 1.5 (≈ 5.88 µM) | – | – | – | – | – | –
8 | – | Nc1ccn([C@@H]2CS[C@H](CO)O2)c(=O)n1 [LAMIVUDINE] | 0.01 (≈ 0.0436 µM) | > 50 | – | > 100 | – | 96 | –
9 | – | Nc1nc(O)c2ncn(CCC(CO)CO)c2n1 [PENCICLOVIR] | – | – | – | – | – | – | 0.3 (≈ 1.18 µM)
